ChEMBL document CHEMBL1156540, “Remarkable DNA binding affinity and potential anticancer activity of pyrrolo[2,1-c][1,4]benzodiazepine-naphthalimide conjugates linked through piperazine side-armed alkane spacers” (Bioorg Med Chem, 2008)
One block for each molecule: values may come before it.

Legend:
[1] = tested on: DNA; experiment: Binding affinity to calf thymus DNA assessed as helix melting temperature at 20 uM after 18 hrs by thermal denaturation assay; format: nucleic-acid assay; details: Bos taurus
Summary of the method: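 Calf thymus duplex DNA (100 µM in phosphate) with ligand at 20 µM (1:5 ligand/DNA molar ratio), added from concentrated DMSO stock into 10 mM sodium phosphate, 1 mM EDTA, pH 7.00. Incubated at 37 °C before melting. Absorbance followed at 260 nm while heating 1 °C/min over 40–95 °C. Tm taken from maxima of d(A260)/dT derivative plots; ΔTm relative to DNA alone.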

[2] = tested on: HOP-62; experiment: Cytotoxicity against human Hop62 cells by SRB assay; format: functional, cell-based
Summary of the method: (§1)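 Human tumour lines given dose–response treatment, with growth or viability estimated by sulforhodamine B protein staining. IC50 is the dose giving 50% growth inhibition versus untreated controls, read from IC50 graphs. Triplicate wells; each experiment repeated three times.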

[3] = tested on: SiHa; experiment: Cytotoxicity against human SiHa cells by SRB assay; format: functional, cell-based; summary of the method: as §1
[4] = tested on: MCF7; experiment: Cytotoxicity against human MCF7 cells by SRB assay; format: functional, cell-based; summary of the method: as §1
[5] = tested on: ZR-75-1; experiment: Cytotoxicity against human ZR751 cells by SRB assay; format: functional, cell-based; summary of the method: as §1
[6] = tested on: PC-3; experiment: Cytotoxicity against human PC3 cells by SRB assay; format: functional, cell-based; summary of the method: as §1
[7] = tested on: COLO 205; experiment: Cytotoxicity against human Colo205 cells by SRB assay; format: functional, cell-based; summary of the method: as §1
[8] = tested on: A2780; experiment: Cytotoxicity against human A2780 cells by SRB assay; format: functional, cell-based; summary of the method: as §1

SMILES: COc1cc2c(cc1OCCN1CCN(CCN3C(=O)c4cccc5cccc(c45)C3=O)CC1)N=C[C@@H]1CCCN1C2=O
- ΔTm [1]: 22.7 °C
- IC50 [2]: 1200 nM
- IC50 [3]: 1000 nM
- IC50 [4]: 1400 nM
- IC50 [5]: < 1000 nM
- IC50 [6]: 800 nM
- IC50 [7]: 1600 nM
- IC50 [8]: 500 nM

SMILES: COc1cc2c(cc1OCCCOc1cc3c(cc1OC)C(=O)N1CCC[C@H]1C=N3)N=C[C@@H]1CCCN1C2=O
- ΔTm [1]: 15.1 °C

SMILES: COc1cc2c(cc1O)N=C[C@@H]1CCCN1C2=O
- ΔTm [1]: 0.7 °C

SMILES: COc1cccc2c1C(=O)c1c(O)c3c(c(O)c1C2=O)C[C@@](O)(C(=O)CO)C[C@@H]3O[C@H]1C[C@H](N)[C@H](O)[C@H](C)O1 [DOXORUBICIN]
- IC50 [4]: 500 nM

Continued, in another order:

- ΔTm [1]: 20.8 °C
SMILES: COc1cc2c(cc1OCCCCN1CCN(CCCCN3C(=O)c4cccc5cccc(c45)C3=O)CC1)N=C[C@@H]1CCCN1C2=O

- ΔTm [1]: 23.9 °C
SMILES: COc1cc2c(cc1OCCCCN1CCN(CCN3C(=O)c4cccc5cccc(c45)C3=O)CC1)N=C[C@@H]1CCCN1C2=O
- IC50 [2]: < 1000 nM
- IC50 [3]: 800 nM
- IC50 [4]: 500 nM
- IC50 [5]: < 1000 nM
- IC50 [6]: 500 nM
- IC50 [7]: 500 nM
- IC50 [8]: 600 nM

- ΔTm [1]: 26.5 °C
SMILES: COc1cc2c(cc1OCCCN1CCN(CCN3C(=O)c4cccc5cccc(c45)C3=O)CC1)N=C[C@@H]1CCCN1C2=O
- IC50 [2]: < 1000 nM
- IC50 [3]: 700 nM
- IC50 [4]: 500 nM
- IC50 [5]: < 1000 nM
- IC50 [6]: 500 nM
- IC50 [7]: 500 nM
- IC50 [8]: 500 nM

- ΔTm [1]: 12.9 °C
SMILES: COc1cc2c(cc1OCCCN1CCN(CCCN3C(=O)c4cccc5cccc(c45)C3=O)CC1)N=C[C@@H]1CCCN1C2=O
